Source: PubChem BioAssay (several laboratories)
ARNT TACC3 PPI: disrupts binding between human ARNT and TACC3; Q9Y6A5; AlphaScreen His-ARNT PAS-B/GST-TACC3 binding, luminescence; TACC3 fragment carries E629A point mutation; inhibition, % at 9.99 µM; hit rate 0.66% among 390,000;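 active means mean inhibition of replicates at least 50% and at least half of replicates each reaching 50%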;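 further: 0% = complete ARNT plus TACC3 wells and 100% = ARNT alone without TACC3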
HGIII-sPLA2 inh: Inhibits HGIII-sPLA2 liposome hydrolysis, primary screen. inhibition, % at 12.2 µM. QFRET BODIPY PC-A2 liposome hydrolysis, fluorescence. hit rate 0.56% among 370,000. Q9NZ20. AID 743126;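 active means inhibition above mean plus 3 SD of compounds lying within the high and low control bounds, cut at about 19% in these data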;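 further: 0% = median of test compound wells and 100% = no enzyme DMSO wells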
XiGFP reactiv: reactivates the inactive X chromosome in mouse fibroblasts; XiGFP mouse fibroblasts, % GFP-positive cells imaging, 3 d; cells co-treated with 5-aza-dC sensitizer; scaled so ellipticine positive control = 100%; activation, % at 7.58 µM; hit rate 0.055% among 360,000;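 active means mean normalized replicate activation at least 10% and every replicate at or above 10%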;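 further: 0% = median of on-plate neutral control wells and 100% = ellipticine 6 µM median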
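material = 68-5-11 XiGFP fibroblast line | medium = DMEM plus 5-aza-dC sensitizer | schedule = 3 days compound exposure | benchmarks = positive control ellipticine, 6 µM final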
NSD2 HMT inh: NSD2 (human) methyltransferase inhibition; NSD2 peptide methylation, AlphaScreen, 120 min; AID 743445; inhibition, % at 12.5 µM; hit rate 0.54% among 310,000; O96028; in the data active means inhibition above about 50%
SR-BI uptake up: SR-BI HDL lipid transfer activation; hit rate 0.096% among 320,000; CHO ldlA[mSR-BI] cells, DiI-HDL uptake fluorescence, 3 h; 100 = double the neutral-control signal; activation, % at 12.5 µM; AID 504775;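 active means mean replicate activation of at least 60% and every replicate at or above 60%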;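 further: 0% = median plate neutral-control signal and 100% = twice that signal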
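Assay system: LDL receptor-deficient CHO ldlA cells overexpressing murine SR-BI / Medium: BSA-supplemented, HEPES-buffered Ham's F12, pH 7.4 / Probe or stimulus: DiI-labelled HDL at 10 µg/mL final / Timing: compound with DiI-HDL co-incubation, 3 h at 37 °C / Technique: bottom-read cell fluorescence after medium removal, ex 550/em 595 nm / Measure: HDL uptake via cellular fluorescence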
SR-BI DiI inh: inhibitors of mouse SR-BI mediated HDL lipid uptake. Q61009. hit rate 0.96% among 320,000. ldlA[mSR-BI] CHO cells, DiI-HDL uptake fluorescence, 3 h. inhibition, % at 12.5 µM;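 active means mean replicate inhibition of at least 70% and a set share of replicates each scoring 70 or more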;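 further: 0% = median of neutral control wells and 100% = median of positive control wells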
Target sequence (Q61009 whole entry, looked up): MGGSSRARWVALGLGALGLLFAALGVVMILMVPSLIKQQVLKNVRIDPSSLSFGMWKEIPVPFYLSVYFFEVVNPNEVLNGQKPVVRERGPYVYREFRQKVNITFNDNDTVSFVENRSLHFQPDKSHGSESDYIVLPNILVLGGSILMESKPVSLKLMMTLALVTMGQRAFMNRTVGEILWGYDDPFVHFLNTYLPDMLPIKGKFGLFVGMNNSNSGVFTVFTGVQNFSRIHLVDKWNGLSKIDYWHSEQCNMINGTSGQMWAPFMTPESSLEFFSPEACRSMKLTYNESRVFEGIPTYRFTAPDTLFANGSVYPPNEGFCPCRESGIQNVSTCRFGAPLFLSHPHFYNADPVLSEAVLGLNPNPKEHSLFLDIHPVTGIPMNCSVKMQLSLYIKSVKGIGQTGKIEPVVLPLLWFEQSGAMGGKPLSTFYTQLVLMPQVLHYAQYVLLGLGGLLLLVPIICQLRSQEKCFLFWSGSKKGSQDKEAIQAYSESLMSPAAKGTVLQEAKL
AlphaScreen art: AlphaScreen assay artifact in NSD2 counter-screen; AC35, µM (highest dose often 10 µM), for the others: at the top dose activity change, negative = signal loss; hit rate 9.4% among 1,500; AID 1053174; AlphaScreen artifact counterscreen, preloaded methylated H4 peptide; shares compounds with NSD2 HMT inh; call rule not given here
Active calls of the source: *; nt = no result given; + = active, no number. In the library only some 2% were active in any assay of this set; here they are far more common.

SMILES	ARNT TACC3 PPI	HGIII-sPLA2 inh	XiGFP reactiv	NSD2 HMT inh	SR-BI uptake up	SR-BI DiI inh	AlphaScreen art
CNc1c(N)n(Cc2ccccc2)c(=O)[nH]c1=O	0.5	-6.2	nt	64.0*	20.9	-20.9	-6.6%
CCS(=O)(=O)NCC[C@H]1CC[C@@H](NC(=O)Cc2ccccn2)[C@H](CO)O1	7.2	nt	-0.4	nt	nt	nt	nt
O=C(Cc1cccc(NC(=O)C2CCN(C(=O)C3CCCC3)CC2)c1)Nc1cccc(C(=O)N2CCCCC2)c1	-1.7	-2.8	0.0	nt	-37.6	37.6	nt
COc1ccc(OC)c(N=c2ssnc2Cl)c1	-1.3	7.5	nt	nt	-12.1	12.1	nt
O=C(c1ccccc1F)N1C[C@H]2[C@@H](c3ccccc31)[C@H](CO)N2Cc1ccc2c(c1)OCO2	21.9	nt	-0.1	nt	nt	nt	nt
c1ccc(CNc2nc(-c3cccs3)nc3ccccc23)nc1	24.5	-3.2	0.0	-1.9	-4.5	4.5	nt
CC1=NN(c2cccc(C(=O)O)c2)C(=O)/C1=C\C=C\c1ccco1	1.0	-19.1	nt	+	nt	nt	7.22µM*
Cc1ccc(S(=O)(=O)/N=C2/NC(=O)/C(=C/c3ccc(Br)o3)S2)cc1	-12.0	-46.7	0.0	70.1*	11.3	-11.3	-2.0%
CCc1ccc(S(=O)(=O)/N=C2\C=C(Nc3cccc(C(=O)O)c3)C(=O)c3ccccc32)cc1	68.5*	-5.0	0.1	132.3*	11.5	-11.5	9.25µM*
CCNCCNc1ccc(Cl)cc1[N+](=O)[O-]	0.7	-0.8	nt	63.8*	5.2	-5.2	-3.4%
CCCCn1c(=O)[nH]c2nc3cc(N)ccc3nc2c1=O	12.0	-160.1	0.0	110.4*	28.0	-28.0	1.4%
Cc1ccc(C(=O)Nc2cccc(-c3cnc4ccccc4n3)c2)cc1	-1.3	3.8	nt	-1.0	-0.8	0.8	nt
CCOC(=O)[C@H]1[C@H]2COc3cc(OC)ccc3[C@@H]2N2C(=O)c3cc(C)ccc3NC(=O)[C@@]12C	1.6	16.6	-0.1	nt	-22.1	22.0	nt
O=C(O)CN1C(=O)c2ccc(Oc3ccc([N+](=O)[O-])cc3)cc2C1=O	-4.9	-0.1	0.0	1.9	4.6	-4.6	nt
CN(C)c1ccc(CNC(=O)CN(C)S(=O)(=O)c2ccc3c(c2)c(=O)n(C)c(=O)n3C)cc1	-2.7	8.5	0.0	4.2	11.1	-11.1	nt
Cc1nc(-[n+]2nc(-c3ccncc3)nn2-c2ccccc2)sc1C	nt	4.9	0.0	69.0*	nt	nt	2.13µM*
COc1cc(NC(C)CCCN)c2ncccc2c1Oc1ccccc1 (configuration not stated)	24.7	9.9	0.2	63.2*	-1.8	1.8	-1.1%
O=C1C=C(c2c(O)ccc3ccccc23)c2ccccc2C1=O	34.2	-53.8	0.4	112.1*	-56.2	56.2	-13.5%
COc1cccc(S(=O)(=O)N2CC[C@H]3[C@@H](CO)N(C)c4ccc(C#Cc5ccc(F)cc5)cc4[C@H]32)c1	-13.0	nt	0.0	nt	nt	nt	nt
C[C@H]1CN([C@@H](C)CO)C(=O)c2cc(NS(=O)(=O)c3cn(C)cn3)ccc2O[C@@H]1CN(C)C(=O)Nc1ccc(F)cc1	nt	nt	0.0	nt	nt	nt	nt
CN(C)c1ccc(/C=N/NC(=O)CNC(=O)c2ccncc2)cc1	-23.9	2.7	0.9	0.0	14.8	-14.8	nt
COc1ccc(-c2csc(N(CCCN(C)C)C(=O)c3ccccc3Cl)n2)cc1	16.7	-9.8	0.0	57.8*	-2.2	2.2	-6.5%
O=C(Nc1ccc(F)cc1F)c1cc2ccccc2oc1=O	-2.7	-2.8	0.0	-2.8	14.8	-14.8	nt
O=C(NC(c1ccc(Cl)cc1)c1cc(Cl)c2cccnc2c1O)c1cccnc1 (configuration not stated)	-6.5	14.1	1.8	62.7*	-3.9	3.9	-3.5%
COc1cc(-c2n[nH]c(=S)n2-c2ccccc2C(F)(F)F)cc(OC)c1OC	0.6	15.9	-0.1	0.9	17.9	-17.9	nt
SMILES	ARNT TACC3 PPI	HGIII-sPLA2 inh	XiGFP reactiv	NSD2 HMT inh	SR-BI uptake up	SR-BI DiI inh	AlphaScreen art
COc1ccc2nc(NC(=O)/C=C/c3ccc4c(c3)OCO4)sc2c1	nt	15.3	0.2	1.7	nt	nt	nt
Cc1cccc(C(=O)NCC(=O)OCc2nnc(-c3ccccc3)o2)c1	-2.4	5.1	0.1	+	-9.1	9.1	-0.7%
Cc1cc(=O)cc(C)n1-c1ccc(O)cc1	-0.8	2.7	0.1	71.4*	32.3	-32.3	-1.7%
CC(=O)Nc1ccc(-c2csc(NC(=O)c3ccc(C)o3)n2)cc1	2.2	-7.0	nt	2.4	-39.3	39.3	nt
O=C(CCCN1C(=O)/C(=C/c2ccccc2)SC1=S)Nc1ccc(C(=O)O)c(O)c1	7.8	-25.8	0.1	55.4*	-27.8	27.8	-7.3%
O=C(N[C@@H]1CC[C@H](CC(=O)N2CCc3ccccc3C2)O[C@H]1CO)C1CCOCC1	-5.3	nt	0.0	nt	nt	nt	nt
Cc1ccc(C(=O)C2CCN(S(=O)(=O)c3ccc(C(=O)O)cc3)CC2)cc1	-6.5	2.9	0.0	65.6*	19.4	-19.4	-4.5%
COc1ccc2c(c1)C1CC(C)(NC(=O)C1S(=O)(=O)c1ccc(F)cc1)O2 (configuration not stated)	-6.0	-3.5	0.5	-1.8	-6.0	6.0	nt
NCc1csc(NC(=O)Nc2cccc(Cl)c2)n1	nt	6.2	0.0	0.5	nt	nt	nt
Cc1ccc(S(=O)(=O)N2CCN(C(=O)C(F)(F)F)C2c2ccc(N(C)C)cc2)cc1 (configuration not stated)	-5.3	2.0	0.4	121.8*	nt	nt	-3.5%
CCNC(=O)Cc1ccc(NS(=O)(=O)c2ccc(F)cc2)cc1	6.4	-2.5	nt	109.1*	-2.8	2.8	-1.7%
C[C@H]1CN([C@@H](C)CO)S(=O)(=O)c2ccc(C#Cc3ccccn3)cc2O[C@H]1CN(C)C(=O)C1CC1	26.0	nt	0.6	nt	nt	nt	nt
N#CCCn1cc(C(=O)Nc2ccccc2Br)c(-c2cc3ccccc3o2)n1	-7.7	-21.2	-0.1	0.0	-43.0	43.0	nt
CCOc1cccc(=O)c2c(C)n(Cc3ccccc3)c(C)c12	nt	-0.9	0.0	1.8	nt	nt	nt
CCCCn1cnc2c(=S)nc(N)[nH]c21	-1.6	2.5	-0.1	56.9*	20.2	-20.2	2.7%
Cc1ccc(C(=O)Nc2ccc(CC(=O)O)cc2)o1	-1.3	8.9	nt	126.2*	8.8	-8.8	-3.1%
Oc1cccc(NC(=S)N=Nc2c(O)[nH]c3ccc(Br)cc23)c1	24.4	7.5	-0.1	67.4*	nt	nt	-11.1%
COc1ccc(NC(=O)COC(=O)/C=C/c2ccccc2[N+](=O)[O-])cc1	-6.6	5.0	nt	-7.7	3.1	-3.1	nt
